A selection: hits, their analogues and other compounds. The true share with any hit is near 1.7%.
SUMO1 PPI mod – SUMO1-SIM interaction modulation; 360,000 compounds, 0.33% hits; inhibition, % at 20 µM; SUMO1 binding to a labelled peptide, TR-FRET, 1 h; AID 602429; P63165; in the data active means inhibition above about 37%
STEP block – STEP (human) phosphatase inhibition; P54829; recombinant STEP, OMFP fluorogenic substrate, fluorescence; inhibition, % at 20 µM; 360,000 compounds, 0.25% hits; AID 588621;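 active means inhibition at 20 µM, scaled per plate between control wells, above about 37%, limit read from the data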;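 further: 0% = DMSO with enzyme and substrate and 100% = substrate only without enzyme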
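Material: STEP (striatal-enriched tyrosine phosphatase) enzyme, cell-free | Medium: 50 mM Bis-Tris pH 6.0 with 2.5 mM DTT and 0.005% Tween 20 | Read-out: Percent inhibition scaled to no-enzyme and uninhibited-enzyme controls, plate-pattern corrected | Signal: Fluorescence read at 480 nm ex / 540 nm em | Times: 20 min reaction, room temperature, in the dark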
Casp6 inh – caspase-6 (human) enzyme inhibition; inhibition, % at 12.5 µM; purified caspase-6, Z-VEID-R110 cleavage fluorescence; P55212; 350,000 compounds, 0.53% hits;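 active means mean inhibition across replicates at least about 35%, with every replicate also reaching that limit, limit read from the data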;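 further: 0% = median of neutral control wells and 100% = no fluorescence left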
DNMT1 block – DNMT1 (human) enzyme inhibition. P26358. DNMT1 molecular beacon, Hinp1I cleavage, fluorescence. inhibition (reported as % activation of signal), % at 10 µM. 360,000 compounds, 0.83% hits. AID 588458; in the data active means inhibition above about 50%
Target sequence (P26358 504-1616 limits assumed): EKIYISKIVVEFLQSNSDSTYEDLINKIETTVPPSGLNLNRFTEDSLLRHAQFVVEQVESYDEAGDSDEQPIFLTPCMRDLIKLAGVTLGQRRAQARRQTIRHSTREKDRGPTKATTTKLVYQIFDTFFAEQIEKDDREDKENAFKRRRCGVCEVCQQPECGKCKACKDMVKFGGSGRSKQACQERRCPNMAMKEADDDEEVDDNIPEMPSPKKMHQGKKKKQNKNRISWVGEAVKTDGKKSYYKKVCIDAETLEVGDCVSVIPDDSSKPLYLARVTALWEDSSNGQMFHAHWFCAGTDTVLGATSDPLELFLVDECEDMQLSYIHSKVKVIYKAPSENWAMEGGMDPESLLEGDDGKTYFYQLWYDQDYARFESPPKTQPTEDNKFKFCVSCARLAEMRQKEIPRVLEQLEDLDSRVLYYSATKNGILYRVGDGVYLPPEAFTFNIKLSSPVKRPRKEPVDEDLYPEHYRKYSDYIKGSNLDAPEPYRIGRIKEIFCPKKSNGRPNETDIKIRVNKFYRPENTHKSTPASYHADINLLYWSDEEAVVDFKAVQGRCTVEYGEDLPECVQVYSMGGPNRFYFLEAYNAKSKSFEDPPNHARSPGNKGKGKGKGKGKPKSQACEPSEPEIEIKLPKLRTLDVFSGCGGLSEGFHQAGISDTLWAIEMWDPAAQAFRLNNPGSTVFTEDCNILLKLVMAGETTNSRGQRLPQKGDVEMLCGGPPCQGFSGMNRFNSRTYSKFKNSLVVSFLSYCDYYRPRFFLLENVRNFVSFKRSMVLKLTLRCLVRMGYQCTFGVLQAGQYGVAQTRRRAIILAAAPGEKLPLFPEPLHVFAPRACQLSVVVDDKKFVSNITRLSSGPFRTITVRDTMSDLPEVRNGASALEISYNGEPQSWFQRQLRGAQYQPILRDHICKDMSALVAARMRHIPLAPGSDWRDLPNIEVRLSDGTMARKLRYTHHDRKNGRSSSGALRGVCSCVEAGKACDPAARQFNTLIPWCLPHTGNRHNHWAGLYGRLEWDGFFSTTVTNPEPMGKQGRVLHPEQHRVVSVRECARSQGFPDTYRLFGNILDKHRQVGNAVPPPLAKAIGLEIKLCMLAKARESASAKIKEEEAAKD
LMPTP inh – blocks human LMPTP phosphatase | P24666 | recombinant LMPTP-A, OMFP fluorogenic substrate, fluorescence intensity | inhibition, % at 20 µM | 360,000 compounds, 0.22% hits | AID 651560;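 active means compounds that cut the enzyme signal by at least half of the control window in the single-dose screen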;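 further: plate controls were DMSO wells with enzyme plus substrate for no effect and substrate without enzyme for full effect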
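Test system: LMPTP-A, protein tyrosine phosphatase of low molecular weight; Input: 0.625 nM enzyme; Incubation: 50 min dark incubation at room temperature; Signal: endpoint fluorescence intensity from OMFP dephosphorylation; Read-out basis: % inhibition versus control wells.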
Scp-1 inhibitor – inhibitors of human Scp-1 phosphatase. Q9GZU7. Recombinant Scp1, phosphopeptide, malachite green phosphate absorbance. inhibition, % at 20 µM. 340,000 compounds, 0.88% hits;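 active means inhibition above about 50% at 20 µM, limit read from the data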;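 further: plate controls were DMSO wells with enzyme for no effect and wells lacking enzyme for full effect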
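Test system: SCP-1 catalytic domain; Buffer or medium: Acidic Tris acetate buffer with magnesium and detergent; Also added: Phosphorylated 17-residue peptide substrate; Compound: single 20 µM dose, 1% DMSO; Schedule: enzyme reaction 45 min at room temperature, colour 5 min, stabilisation 30 min; Signal: Phosphate-binding colour reagent, absorbance read at 630 nm.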
Scp1 confirm – Scp-1 (human) inhibition, single-dose confirmed; shares compounds with Scp-1 inhibitor; recombinant SCP-1 catalytic domain, phosphate release, malachite green absorbance; inhibition, % at 20 µM; 2,500 compounds, 61% hits; AID 540281;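 further: plate controls were DMSO with enzyme for no effect and buffer wells lacking enzyme for full effect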
Scp-1 MG ctr – interferes with malachite green readout, flagging false Scp-1 hits. shares compounds with Scp-1 inhibitor. Colorimetric interference counterscreen, malachite green absorbance 630 nm. AID 540313. apparent inhibition (interference), % at 20 µM. 2,500 tested, under 10 active;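 further: compounds added after enzyme reaction finished so only phosphate colour detection is probed; plate controls were DMSO wells with completed Scp-1 reaction for no effect and substrate wells lacking enzyme for full effect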
Scp1 DSF – validation of human Scp-1 inhibitors by thermal shift binding; thermal shift relative to vanadate control, % at 40 µM; 1,500 compounds, 25% hits; Recombinant SCP1, Sypro Orange thermal shift Tm; shares compounds with Scp-1 inhibitor;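 active means substances whose mean melting-temperature shift, as a percentage of the reference inhibitor's shift, reaches about 5.3%, limit read from the data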;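 further: 0% = Tm of DMSO wells and 100% = Tm with sodium orthovanadate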
DNMT1 interf DR – beacon fluorescence artifact, dose response counter-screen. shares compounds with DNMT1 block. molecular beacon fluorescence, spectral interference counter-screen. IC50, µM. 200 tested, under 10 active. AID 602382; call rule not given here
DNMT1 inh conf – DNMT1 inhibition confirmation, single concentration. shares compounds with DNMT1 block. DNMT1 molecular beacon HinP1I cleavage, fluorescence. inhibition, % at 10 µM. 2,300 compounds, 8% hits. AID 602385;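 active means average inhibition of at least 30% in the single-concentration confirmation test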
DNMT1 interf – shows spectral interference in the DNMT1 beacon assay | shares compounds with DNMT1 block | DNMT1 molecular beacon spectral interference counterscreen, fluorescence 485/520 | activation (fluorescence interference), % at 10 µM | 2,300 compounds, 1% hits | AID 602387;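 active means activation of at least 30% at 10 µM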;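 further: DNMT1 catalytic domain with a HinP1I cleavage step and a FAM/dabcyl DNA beacon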
Starred values were filed as active, the others as inactive; / = no result shown; ! = a repeat was not active.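 How the source made its calls, unless noted: active means inhibition of at least 30% at 20 µM; inactive means the rest.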

SMILES | SUMO1 PPI mod | STEP block | Casp6 inh | DNMT1 block | LMPTP inh | Scp-1 inhibitor | Scp1 confirm | Scp-1 MG ctr | Scp1 DSF | DNMT1 inh conf | DNMT1 interf | others
O=C(NC1CC1)C1CCN(S(=O)(=O)c2cc([N+](=O)[O-])ccc2Cl)CC1 | -11 | 0 | 4 | 90* | 43 | 76* | 69* | -11 | 11* | 6 | -2
Cc1ccc(-c2csc3nnc(SCC(=O)Nc4nsc(-c5ccccc5)n4)n23)cc1 | 4 | 2 | / | 3 | 3 | 15 | / | / | / | / | /
COc1ccc(C(CNC(=O)c2ccc(NS(=O)(=O)c3ccc(F)cc3)cc2)N2CCOCC2)cc1 (stereo not given) | 1 | 3 | 5 | 0 | 1 | -2 | / | / | / | / | /
Cc1cc(Br)ccc1SCC(=O)OCC(=O)NCc1ccco1 | 19 | 7 | 48* | 82* | 6 | 75* | 61* | -17 | 1 | 9 | -2
CC(=O)Nc1ccc2c(COC(=O)CC3Sc4ccccc4NC3=O)cc(=O)oc2c1 (stereo not given) | 2 | 12 | 8 | 60* | 14 | 57* | 70* | -10 | 4 | 10 | 3
COc1ccccc1N1C(=N)S/C(=C\c2ccc(-c3ccccc3C(=O)O)o2)C1=O | 25 | 9 | 11 | 73* | 5 | 62* | 49* | -10 | 8.3* | 5 | 3
Cc1ccc(NC(=O)c2cc(-c3ccco3)nc3ccccc23)cc1S(=O)(=O)N1CCOCC1 | 1 | 0 | 3 | 68* | 13 | 65* | 36* | -4 | 7.1* | 10 | 3
Nn1c(SCC(=O)Nc2ccc3c(c2)OCCO3)nnc1C(F)(F)F | 0 | 0 | / | 2 | -4 | 100* | 10 | 0 | / | / | /
Cc1[nH]c2ccccc2c1C(=O)COC(=O)C1CC(=O)N(Cc2ccco2)C1 (stereo not given) | 4 | 2 | / | -2 | 1 | 11 | / | / | / | / | /
O=C(COn1nnc2ccc(S(=O)(=O)N3CCOCC3)cc21)NCCc1ccccc1 | 2 | 0 | 1 | 1 | -1 | 1 | / | / | / | / | /
CN(C)S(=O)(=O)c1ccc2c(c1)C(=NO)c1cc(S(=O)(=O)N(C)C)ccc1-2 | -3 | -2 | 2 | -1 | 0 | -15 | / | / | / | / | /
O=C(COC(=O)c1cc(-c2cccs2)nc2ccccc12)NCc1ccco1 | 5 | -2 | / | 51* | 5 | 56* | 56* | -11 | 7.0* | 17 | 4
Cc1c2cnn(CC(=O)Nc3c(F)c(F)cc(F)c3F)c(=O)c2c(C)n1Cc1ccccc1F | 16 | 5 | 4 | 91* | 15 | 69* | 77* | -6 | 7.2* | 24 | -4 | DNMT1 interf DR=>99
C[C@@H]1CN([C@H](C)CO)C(=O)Cc2cc(NC(=O)CCC(F)(F)F)ccc2O[C@H]1CN(C)S(C)(=O)=O | / | / | 1 | / | / | / | / | / | / | / | /
O=C(CCCN1C(=O)/C(=C\c2ccccc2)SC1=S)Nc1ccc(C(=O)O)cc1 | -23 | 1 | 25 | 1 | 2 | 1 | / | / | / | / | /
CCCCNC(=O)C1C(c2ccc(C(F)(F)F)cc2)=Nc2ccccc2N1C(C)=O (stereo not given) | -36 | / | 2 | / | -1 | / | / | / | / | / | /
Cc1cc(C)c(C)c(S(=O)(=O)N[C@@H](C)C(=O)OCc2cc(=O)n3cc(Br)ccc3n2)c1C | -11 | -1 | 7 | 71* | 5 | 69* | 65* | -5 | 5.7* | 3 | 2
O=C(CCS(=O)(=O)c1ccc(Br)cc1)NCc1cccs1 | 5 | 1 | / | 59* | -1 | 87* | 68* | -10 | -13 | 3 | 1
O=C(Nc1ccccc1C(=O)O)c1cccc(NC(=O)c2ccccc2Br)c1 | 12 | -1 | 0 | -6 | 0 | -3 | / | / | / | / | /
Cc1ccc(-c2nnc(-c3ccc(NC(=O)Cc4cccs4)cc3)o2)cc1 | -1 | 4 | 2 | 49 | 4 | 37 | / | / | / | 7 | -1
Cc1cccc(C(=O)NNC(=O)c2ccc(NC(=O)C(C)(C)C)cc2)c1 | -1 | -1 | 0 | -2 | 0 | -4 | / | / | / | / | /
Cc1cccc(C)c1NC(=O)C1c2cccc[n+]2CC(=O)N1Cc1ccc2c(c1)OCO2 (stereo not given) | 0 | 2 | 3 | -9 | -1 | 5 | / | / | / | / | /
COC(=O)c1c(NC(=O)COC(=O)c2ccc(NC(=O)CC#N)cc2)sc2c1CCCCC2 | 71* | 10 | -4 | 103* | 74* | 76* | 71* | -10 | 14* | 27 | -3 | DNMT1 interf DR=>99
Cc1ccc(C(=O)Oc2ccc(C(=O)COC(=O)C3CC(=O)N(Cc4ccco4)C3)cc2)cc1 (stereo not given) | 6 | 4 | / | 66* | 2 | 60* | 48* | -18 | 3 | 12 | 2
NC(=O)CSc1nnc(-c2cccc(S(=O)(=O)N3CCOCC3)c2)n1C1CCCCCC1 | -4 | 0 | / | 2 | -1 | -12 | / | / | / | / | /
SMILES | SUMO1 PPI mod | STEP block | Casp6 inh | DNMT1 block | LMPTP inh | Scp-1 inhibitor | Scp1 confirm | Scp-1 MG ctr | Scp1 DSF | DNMT1 inh conf | DNMT1 interf | others
Cc1ccc(S(=O)(=O)N[C@H]2CC[C@@H](CCNC(=O)c3ccccc3F)O[C@H]2CO)cc1 | / | / | 1 | / | / | / | / | / | / | / | /
C[C@@H]1CN([C@H](C)CO)C(=O)c2cc(NC(=O)CCN3CCOCC3)ccc2O[C@@H]1CN(C)S(=O)(=O)c1cn(C)cn1 | / | / | -1 | / | / | / | / | / | / | / | /
CN(C)C(CNC(=O)c1cc(-c2ccco2)nc2ccccc12)c1ccccc1 (stereo not given) | -8 | 5 | -2 | 86* | 34 | 70* | 55* | -12 | 13* | 46* | -2 | DNMT1 interf DR=>99
COc1ccc(NC(=O)CN(C)C(=O)c2cc(-c3ccco3)nc3ccccc23)cc1 | 10 | 10 | 29 | 99* | 45 | 73* | 61* | -18 | 7.4* | 23 | -3 | DNMT1 interf DR=>99
Cc1cccc(CNS(=O)(=O)c2csc(C(N)=O)c2)c1 | 8 | -5 | 34 | 1 | -2 | -11 | -9 | -12 | / | / | /
O=C(CCNC(=O)c1ccc(Br)cc1)NCc1ccco1 | 4 | 0 | 14 | 7 | -1 | 4 | / | / | / | / | /
CC(C)C[C@H](NC(=O)Nc1ccc2c(c1)OCCO2)C(=O)O | -1 | -2 | 0 | 2 | 2 | -13 | / | / | / | / | /
CCNC1=C(Cl)C(=O)c2ccccc2C1=O | -26 | 5 | / | -17 | 4 | -7 | / | / | / | / | /
CCc1ccc(-c2cc(C)no2)cc1S(=O)(=O)NC(C)Cc1ccco1 (stereo not given) | 4 | 2 | 6 | 0 | 0 | -11 | / | / | / | / | /
c1ccc(-c2cc(-c3nn4c(-c5ccco5)nnc4s3)c3ccccc3n2)cc1 | 18 | 8 | / | 55* | 3 | 92* | 43* | -1 | 7.3* | 4 | -3
Cc1sc2ncnc(SCC(=O)NC(=O)NCc3ccco3)c2c1C | 4 | 8 | 18 | 69* | 13 | 57* | 49* | -12 | -7 | 2 | 2

Bioassay records (PubChem)
